Experimental data: BindingDB's records for doi:10.1021/jm0003844 (Pfizer, 2001)

target: Human immunodeficiency virus type 1 protease (Human immunodeficiency virus 1, UniProt Q72874); test: HIV-1 protease inhibition.
Method in brief: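 Affinity-purified HIV-1 protease (1.5 nM final) with 40 µM peptide substrate His-Lys-Ala-Arg-Val-Leu-(p-NO2-Phe)-Glu-Ala-Nle-Ser-NH2 and 1.0% DMSO. Buffer: 80 mM MES, 160 mM NaCl, 1.0 mM DTT, 1.0 mM EDTA, 0.1% PEG 8000, pH 6.2. Incubated 60 min at 37 °C, then quenched with TFA (2% final). Products separated by reverse-phase HPLC and read at 220 nm. Percent control derived from % conversion with vs without inhibitor; IC50 then determined.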

Row | IC50 [nM] | Structure (SMILES)
1 | 14 | Cc1cc(SC2C(=O)CC(CCc3ccsc3CO)(C(C)C)OC2=O)c(C(C)(C)C)cc1CO (centres undefined) [3-(2-tert-Butyl-4-hydroxymethyl-5-methyl-phenylsulfanyl)-4-hydroxy-6-[2-(2-hydroxymethyl-thiophen-3-yl)-ethyl]-6-isopropyl-5,6-dihydro-pyran-2-one]
2 | 1.3 | Cc1cc(SC2C(=O)CC(CCc3cscn3)(C(C)C)OC2=O)c(C(C)(C)C)cc1CO (centres undefined) [3-(2-tert-Butyl-4-hydroxymethyl-5-methyl-phenylsulfanyl)-4-hydroxy-6-isopropyl-6-(2-thiazol-4-yl-ethyl)-5,6-dihydro-pyran-2-one]
3 | 14 | Cc1cc(SC2C(=O)CC(CCc3nc(C(C)C)cs3)(C(C)C)OC2=O)c(C(C)(C)C)cc1CO (centres undefined) [3-(2-tert-Butyl-4-hydroxymethyl-5-methyl-phenylsulfanyl)-4-hydroxy-6-isopropyl-6-[2-(4-isopropyl-thiazol-2-yl)-ethyl]-5,6-dihydro-pyran-2-one]
4 | 1.3 | Cc1cc(SC2C(=O)CC(CCc3ncsc3C)(C(C)C)OC2=O)c(C(C)(C)C)cc1CO (centres undefined) [3-(2-tert-Butyl-4-hydroxymethyl-5-methyl-phenylsulfanyl)-4-hydroxy-6-isopropyl-6-[2-(5-methyl-thiazol-4-yl)-ethyl]-5,6-dihydro-pyran-2-one]
